Experimental data reported in ChEMBL document CHEMBL4266025, “Stereoselective Synthesis of the Isomers of Notoincisol A: Assigment of the Absolute Configuration of this Natural Product and Biological Evaluation” (J Nat Prod, 2018).
Activity calls are given as the source filed them. The calls are words filed in the database; no cut-off is given here.

What was measured:
[1] = tested on: Oocyte; assay: Induction of current amplitude in Xenopus laevis oocytes after […] by electrophysiological method; assay type: functional, cell-based
[2] = target: GABA-A receptor; alpha-1/beta-2/gamma-2 (Homo sapiens) (UniProt P14867+P47870+P18507); assay: Positive allosteric modulation of GABAA receptor alpha1beta2gamma2 (unknown origin) expressed in Xenopus laevis oocytes assessed as GABA-stimulated current amplitude at 1 to 10 uM incubated for 120 secs by electrophysiological method relative to control; assay type: cell-based
Summary of the method: (§1)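 Two-electrode voltage clamp on Xenopus oocytes injected with subunit mRNA mixtures (α1β3 or α1β2γ2). Compounds at 1 and 10 μM, diluted into measurement buffer, co-applied with GABA at EC3-5, EC20, EC50 and EC80. Result taken as enhancement of the GABA-elicited current.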

[3] = target: GABA-A receptor alpha-1/beta-3 (Homo sapiens) (UniProt P14867+P28472); assay: Positive allosteric modulation of GABAA receptor alpha1beta3 (unknown origin) expressed in Xenopus laevis oocytes assessed as GABA-stimulated current amplitude at 1 to 10 uM up to 120 secs by electrophysiological method; assay type: cell-based; summary of the method: as §1
[4] = target: T1, Peroxisome proliferator-activated receptor gamma (Homo sapiens) (UniProt P37231); assay: Transactivation of human full length PPARgamma expressed in HEK293 cells up to 3 uM after 18 hrs by luciferase reporter gene based luminescence assay; assay type: cell-based
T1 sequence (whole entry): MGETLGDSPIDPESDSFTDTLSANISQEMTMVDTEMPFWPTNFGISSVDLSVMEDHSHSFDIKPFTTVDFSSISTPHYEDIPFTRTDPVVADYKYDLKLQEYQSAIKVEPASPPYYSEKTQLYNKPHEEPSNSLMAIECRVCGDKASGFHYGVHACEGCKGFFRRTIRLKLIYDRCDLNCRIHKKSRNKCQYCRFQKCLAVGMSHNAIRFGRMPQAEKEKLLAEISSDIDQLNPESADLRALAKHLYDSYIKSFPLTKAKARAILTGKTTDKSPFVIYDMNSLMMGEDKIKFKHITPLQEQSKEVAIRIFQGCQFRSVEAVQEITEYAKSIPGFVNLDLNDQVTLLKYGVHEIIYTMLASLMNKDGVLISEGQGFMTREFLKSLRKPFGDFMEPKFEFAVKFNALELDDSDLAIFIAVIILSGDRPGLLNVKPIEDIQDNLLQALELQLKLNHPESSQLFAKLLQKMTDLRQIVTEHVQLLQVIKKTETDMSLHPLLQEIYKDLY
Summary of the method: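 HEK293 cells transfected for 6 h with full-length human PPARγ, a PPRE-firefly luciferase reporter and pEGFP-N1 (internal control). Cells reseeded in serum-free DMEM, dosed at 0.1–30 μM in DMSO and incubated 18 h. Luciferase/EGFP ratio expressed as fold induction over 0.1% DMSO; pioglitazone 5 μM as positive control. EC50 from a variable-slope sigmoidal fit.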

[5] = tested on: HEK293; assay: Cytotoxicity against HEK293 cells assessed as decrease in cell viability at 10 uM after 24 hrs by resazurin based assay; details: human, hek293, 24 h
Summary of the method: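 HEK293 cells seeded at 4 × 10^4 cells/well, grown overnight, then exposed to compound at 0.3, 1, 3, 10 and 30 μM for 24 h. Resazurin (10 μg/mL in PBS) added for 4 h at 37 °C. Resorufin fluorescence read at 535 nm excitation/590 nm emission as the viability measure.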

Which Activity [1] does the source give for C=C[C@@H](O)C#CC#C[C@@H](/C=C\CCCCCCC)OC(=O)/C=C/c1ccc(O)c(OC)c1 here?
The Activity was “Active”.

What about the fold change (FC) [2] of the same compound?
Its fold change (FC) is 4.

What about the Activity [3] of the same compound?
The Activity was “Active”.

And the Activity [4]?
The Activity was “inactive”.

Which Activity [1] does the source give for C=C[C@@H](O)C#CC#C[C@H](/C=C\CCCCCCC)OC(=O)/C=C/c1ccc(O)c(OC)c1 here?
The Activity was “Active”.

And the fold change (FC) [2]?
Its fold change (FC) is 4.

And the Activity [3]?
Its Activity is “Active”.

CCC[C@@H](O)CC/C=C/C=C/C#CC#CCCCO [DIHYDROOENANTHOTOXIN] was tested. Which Activity [5] did it give?
Its Activity is “Toxic”.

And the Activity [4]?
Its Activity is “inactive”.

What does the source list for C=C[C@H](O)C#CC#C[C@@H](O)/C=C\CCCCCCC?
Activity [5]: Toxic; Activity [4]: inactive

For C=CC(O)C#CC#CC(/C=C\CCCCCCC)OC(=O)/C=C/c1ccc(O)c(OC)c1 (stereo not drawn), which Activity [5] is on record?
Its Activity is “Toxic”.

What about the Activity [4] of the same compound?
The Activity was “inactive”.

For C=C[C@H](O)C#CC#C[C@H](/C=C\CCCCCCC)OC(=O)/C=C/c1ccc(O)c(OC)c1, which Activity [1] is on record?
The Activity was “Active”.

What about the fold change (FC) [2] of the same compound?
The fold change (FC) was 4.

What about the Activity [3] of the same compound?
The Activity was “Active”.

What about the Activity [4] of the same compound?
Its Activity is “inactive”.

What does the source list for CCC[C@@H](O)/C=C/C=C/C=C/C#CC#CCCCO [CICUTOXIN]?
Activity [5]: Toxic; Activity [4]: inactive

What does the source list for C=C[C@H](O)C#CC#C[C@@H](/C=C\CCCCCCC)OC(=O)/C=C/c1ccc(O)c(OC)c1?
Activity [1]: Active; fold change (FC) [2]: 4; Activity [3]: Active; Activity [4]: inactive
